MC4R barr agon: MC4R agonists recruiting beta-arrestin, primary screen, cell-based, luminescence, agonist arm of biased-ligand search; AID 540308, 2011; U2OS MC4R beta-arrestin complementation; percent of melanotan II response, DMSO zero; actives 0.98% (n = 360,000); activation, % at 8.9 µM; Melanocortin receptor 4 (Homo sapiens), P32245;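 active = activation above a per-plate cutoff, the mean activation of sample wells on that plate plus 3 SD, cut at about 8% in these data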
Target sequence (P32245 whole entry, looked up): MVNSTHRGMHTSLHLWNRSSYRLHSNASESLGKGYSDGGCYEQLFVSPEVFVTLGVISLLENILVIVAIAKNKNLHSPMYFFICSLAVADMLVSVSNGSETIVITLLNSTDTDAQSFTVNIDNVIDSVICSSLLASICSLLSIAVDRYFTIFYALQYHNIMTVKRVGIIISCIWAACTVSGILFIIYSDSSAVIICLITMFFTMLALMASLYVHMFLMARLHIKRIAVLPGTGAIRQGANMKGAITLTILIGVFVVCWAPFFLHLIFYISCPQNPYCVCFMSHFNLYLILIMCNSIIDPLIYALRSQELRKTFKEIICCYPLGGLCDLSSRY
Granule exo inh: LAMP-1 surface exposure blockers, TALL-104 cells – cell-based, flow cytometry, MLPCN library, primary screen. TALL-104 LAMP-1 surface exposure; cells stimulated with thapsigargin and PMA. inhibition, % at 10 µM. actives 0.66% (n = 360,000). AID 651702, 2012;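 active = inhibition above about 55%, limit read from the data; inconclusive = no clear call, values can overlap the other calls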
iPSC survival up: enhancers of single-cell hiPSC survival, primary screen, ATPlite luminescence; 100% = ROCK inhibitor wells, 0% = DMSO; survival enhancement, % at 20 µM; actives 0.044% (n = 360,000); AID 602274, 2012; in the data active = survival enhancement above about 18%;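 note: cells exposed to compounds for 16 hours before the ATP read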
ABCB6 inh MLPCN: ABCB6 transporter inhibitors, primary screen, K562-ABCB6 cells, flow cytometry, MLPCN library | ATP-binding cassette sub-family B member 6 (Homo sapiens), Q9NP58 | K562-ABCB6 porphyrin accumulation, 1 h; hits give low values | fluorescence ratio to DMSO, % at 10 µM | actives 0.19% (n = 360,000) | AID 602162, 2011;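 active = fluorescence ratio to DMSO below 75%, the collection mean minus 3 SD; inconclusive = too few cells collected in the well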;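 note: signal is porphyrin accumulated inside mitochondria; 100% equals median channel fluorescence of DMSO control wells; lower ratio means ABCB6 inhibition with less porphyrin fluorescence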
Tb MetRS inh: T. brucei MetRS inhibitors, primary screen, biochemical, luminescence | methionyl-tRNA synthetase (Trypanosoma brucei brucei) | actives 0.4% (n = 360,000) | purified T. brucei MetRS, ATP depletion, Kinase-Glo luminescence | AID 624268, 2012 | inhibition, % at 11.9 µM;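 active = inhibition above a per-plate cutoff of the control wells' mean inhibition plus 3 SD, cut at about 5.5% in these data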;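 note: 0% = DMSO wells median and 100% = median of wells with control inhibitor compound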
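technique = Kinase-Glo luminescence, ATP depletion format | system = purified MetRS (methionyl-tRNA synthetase) enzyme from Trypanosoma brucei | timing = 15 min preincubation, 2 h reaction, all 25 °C | evaluation = percent inhibition versus plate control medians | dosing = single dose, 11.9 µM final nominal, 0.9% final DMSO | also added = substrates ATP, L-methionine and bulk Escherichia coli tRNA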
MC4R antag cAMP: MC4R antagonists of cAMP signaling, primary screen, cell-based, TR-FRET, antagonist arm of biased-ligand search | Melanocortin receptor 4 (Homo sapiens), P32245 | MC4R-expressing cells, MTII-stimulated cAMP, LANCE TR-FRET | inhibition, % at 6.5 µM | actives 0.48% (n = 360,000);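 active = inhibition above its plate's cutoff, the mean of tested wells on that plate plus 3 SD, cut at about 29% in these data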;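 note: 0% = Melanotan II alone and 100% = Melanotan II plus saturating MCL0020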
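system = U2OS cells with stable human MC4R expression | also added = Melanotan II challenge after compound preincubation | dosing = one concentration, 6.5 µM nominal | incubation = compound 30 min, challenge 1 h, detection 1 h | measured by = TR-FRET with Eu-cAMP and labeled anti-cAMP, 671 nm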
Exocytosis CP01: inhibitors of lytic granule exocytosis, confirmation, TALL-104 cells, flow cytometry, Cherry Pick01 | shares compounds with Granule exo inh | LAMP-1 externalization; stimulated with PMA plus thapsigargin | inhibition, % at 10 µM | actives 11% (n = 1,500) | AID 651954, 2012; in the data active = inhibition above about 60%;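 note: 0% = stimulated vehicle wells and 100% = unstimulated wells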
Active calls of the source: *; ? = inconclusive; . = not tested or not shown. This is a sample that favours compounds with a hit; in the whole collection about 2.6% have one here.

SMILES	MC4R barr agon	Granule exo inh	iPSC survival up	ABCB6 inh MLPCN	Tb MetRS inh	MC4R antag cAMP	Exocytosis CP01
CCOC(=O)c1ccc(NC(=O)c2ccc(C)c(S(=O)(=O)N3CCOCC3)c2)cc1	1	76*	0	88	-1	2	74*
CCCCN(CC(O)COc1cccc(C)c1)CC(O)COc1cccc(C)c1 (centres undefined)	6	83*	1	97	0	16	-4
COc1ccc(NC(=O)CN(C)CC(=O)Nc2ccc(Cl)c(S(=O)(=O)N(C)C)c2)cc1	-2	-6	0	95	0	-2	.
O=C(OCc1nc2ccccc2s1)c1ccco1	-2	75*	0	102	0	0	-4
CCOC(=O)[C@@H]1[C@H]2COc3ccccc3[C@@H]2N2C(=O)N(c3ccc(Cl)cc3)C(=O)[C@@]12C	-1	116*	-3	97	0	2	-13
O=C(/C=C/c1cn(-c2ccccc2)nc1-c1ccccc1)Nc1ccc(C(=O)O)cc1	2	13	0	102	0	16	.
O=[N+]([O-])c1ccc(Nc2nc(N/N=C/c3cccc(F)c3)nc(N3CCCC3)n2)cc1	-2	2	2	94	0	3	.
CCC(=O)Nc1cc2[nH]c(=O)cc(C)c2cc1C	-4	58*	2	101	0	-3	-3
CCOC(=O)C1(CCOc2ccccc2)CCN(Cc2ccccc2O)CC1	-1	56*	0	97	0	5	-13
O=C(NCc1ccccc1Cl)C1CCN(S(=O)(=O)c2ccc(N3CCCC3=O)cc2)CC1	-1	-7	-1	99	0	18	.
CCCC(=O)NCCCc1nc2ccccc2[nH]1	-1	-2	0	102	-1	-3	.
CCCCCc1c(-c2cccc(OC)c2)ncn1CCc1ccccc1OC	.	76*	1	113	-1	.	47
O=C(Cn1nnc(-c2ccncc2)n1)NCCc1ccccc1	0	-1	2	96	-1	11	.
COc1ccc(-c2oc3ncnc(NCCCN4CCOCC4)c3c2-c2ccc(OC)cc2)cc1	1	63*	0	98	-1	15	30
CCCCCc1c(-c2ccccc2OC)ncn1CCc1ccccc1OC	.	68*	0	114	-1	.	39
CCN(CC)CCN(C(=O)c1cc2ccccc2cc1OC)c1nc2ccc(OC)cc2s1	-1	65*	0	93	0	1	-4
CNS(=O)(=O)c1cc(Cl)ccc1Sc1ccccc1C(=O)O	-3	-3	-1	96	0	2	.
Cc1ccc(CNc2nc(-c3cccnc3)nc3ccccc23)cc1	1	105*	-1	99	0	-4	-5
CC1CCc2c(sc(NC(=O)CSc3nnc(-c4ccccc4)o3)c2C#N)C1 (centres undefined)	2	1	2	103	-1	-5	.
O=c1c(Cl)c2oc3ccccc3nc-2c2ccccc12	-1	102*	0	169	-1	-4	77*
O=c1oc2ccccc2c2c1nnn2CCO	-1	0	2	99	0	6	.
COc1ccc(C)cc1NC(=O)c1nn(-c2ccccc2)cc1OC	2	100*	0	96	0	2	-1
CCOc1ccc(S(=O)(=O)N2CCN(Cc3ccc4c(c3)OCO4)CC2)cc1C	-2	65*	0	93	0	-3	-14
COc1ccc2nc3cc(Cl)ccc3c(C#N)c2c1	-2	0	1	95	0	5	.
COc1ccc(C(CCNCc2ccc(N(C)C)cc2)C(C)C)cc1 (centres undefined)	2	69*	-1	98	-1	0	-13
SMILES	MC4R barr agon	Granule exo inh	iPSC survival up	ABCB6 inh MLPCN	Tb MetRS inh	MC4R antag cAMP	Exocytosis CP01
Cc1ccc(S(=O)(=O)c2cc3c(=O)n4ccccc4nc3n(C3CCCC3)c2=N)cc1	1	88*	0	108	-2	-1	-15
c1ccc(OCCN2CCNCC2)cc1	2	-3	3	99	0	1	.
CCCCNC(=O)c1onc(CSc2ccccn2)c1C(=O)NCCCC	0	-4	-3	82	0	1	.
CC(CCN1CCN(c2ccc(F)cc2)CC1)c1ccccc1 (centres undefined)	0	57*	-1	107	0	9	-12
CCc1ccc(C(=O)NNC(=O)CN2C(=O)NC3(CCCC3)C2=O)cc1	-2	-1	0	99	0	3	.
CCOc1ccc(-c2cc(C(=O)NCCCn3ccnc3)c3cc(Br)ccc3n2)cc1	2	79*	0	92	0	1	80*
Cc1ccc(C)c(NC(=O)c2nc(-c3ccccc3)n(-c3ccccc3)n2)c1	-2	68*	0	96	1	8	4
CCOC(=O)c1ccc(NC(=O)c2sc3nc(N4CCOCC4)c4c(c3c2N)CCCC4)cc1	3	93*	0	95	-1	-4	-13
Cc1ccc(S(=O)(=O)N2CCCN(C)CC2)cc1	-1	2	0	101	0	12	.
COc1cc(C)cc(OC)c1OCC(=O)Nc1cc(C)on1	-3	69*	1	94	0	-2	-4
COc1cc(OC)cc(C(=O)Nc2ccc(-c3nc4ccccc4o3)cc2)c1	7	100*	1	103	-1	5	39
CCOC(=O)C1c2cccc(O)c2CCN1C(C)=O (centres undefined)	-2	114*	0	94	0	9	-13
CN(C)c1ccc(/C=N/N2CCN(Cc3ccccc3Cl)CC2)cc1	-1	-12	-1	101	1	-3	.
